Measured values taken from ChEMBL document CHEMBL3997810, “A Novel Potent Anticancer Compound Optimized from a Natural Oridonin Scaffold Induces Apoptosis and Cell Cycle Arrest through the Mitochondrial Pathway” (J Med Chem, 2017).
Activity calls are given as the source filed them. The calls are words filed in the database; no cut-off is given here.

Experiments:
[1] = system: MGC-803; experiment: Antiproliferative activity against human MGC803 cells after 72 hrs by MTT assay; assay type: functional, cell-based; details: MGC-803, 72 h
Summary of the method: (§1)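 MGC-803 and MCF-7 cells grown in DMEM (MCF-7 with 1× NEAA); Bel-7402 and K562 grown in RPMI 1640; all media with 10% FBS. Cells seeded at 3500/well, pre-incubated 24 h, then exposed to compounds in fresh medium (DMSO ≤0.25%) for 72 h at 37 °C. MTT read-out at 570 nm. Quadruplicate wells, repeated three times; means ± SD (n = 3).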

[2] = system: Bel-7402; experiment: Antiproliferative activity against human Bel7402 cells after 72 hrs by MTT assay; assay type: functional, cell-based; details: Bel-7402, 72 h; summary of the method: as §1
[3] = system: MCF7; experiment: Antiproliferative activity against human MCF7 cells after 72 hrs by MTT assay; assay type: functional, cell-based; details: MCF7, 72 h; summary of the method: as §1
[4] = system: K562; experiment: Antiproliferative activity against human K562 cells after 72 hrs by MTT assay; assay type: functional, cell-based; details: K562, 72 h; summary of the method: as §1
[5] = system: BEL-7404 tumor cell line; experiment: Antiproliferative activity against human Bel7404 cells after 48 hrs by MTT assay; assay type: functional, cell-based; details: BEL-7404, 48 h
Summary of the method: (§2)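 Colorimetric MTT assay. KB-3-1, NCI-H460 and Bel-7404 cells were seeded at 4000 cells/well; resistant KB/CP4, NCI-H460/MX20 and Bel-7404/CP20 were seeded at 7000 cells/well. Cells were pre-incubated 24 h at 37 °C, 5% CO2, then exposed to a compound concentration series for 48 h with DMSO ≤0.25%. Absorbance read at 570 nm. Quadruplicate wells, three repeats; means ± SD.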

[6] = system: KB 3-1; experiment: Antiproliferative activity against human KB-3-1 cells after 48 hrs by MTT assay; assay type: functional, cell-based; details: KB 3-1, 48 h; summary of the method: as §2
[7] = Antiproliferative activity against human NCI-H460/MX20 cells after 48 hrs by MTT assay; assay type: functional, cell-based; details: NCI-H460/MX20, 48 h; summary of the method: as §2
[8] = system: NCI-H460; experiment: Antiproliferative activity against human NCI-H460 cells after 48 hrs by MTT assay; assay type: functional, cell-based; details: NCI-H460, 48 h; summary of the method: as §2
[9] = Antiproliferative activity against human BEL7404/CP20 cells after 48 hrs by MTT assay; assay type: functional, cell-based; details: BEL7404/CP20, 48 h; summary of the method: as §2
[10] = Antiproliferative activity against human KB/CP4 cells after 48 hrs by MTT assay; assay type: functional, cell-based; details: KB/CP4, 48 h; summary of the method: as §2
[11] = Selectivity ratio of IC50 for human KB/CP4 cells to IC50 for human KB-3-1 cells
[12] = system: Bel-7402; experiment: Cytotoxicity against human Bel7402 cells at 10 to 50 uM after 24 hrs by LDH assay; assay type: functional, cell-based
Summary of the method: (§3)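 Membrane integrity assay on MCF-7 and Bel-7402 cells seeded at ~5 × 10^3 per well for 24 h, then given compounds at 10, 20 or 50 μM. Culture medium collected and assayed with CytoTox-ONE LDH reagent for 10 min, followed by stop solution. Fluorescence read at Ex 560/Em 590 nm. Expressed as percentage of unstimulated cells.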

[13] = system: MCF7; experiment: Cytotoxicity against human MCF7 cells at 10 to 50 uM after 24 hrs by LDH assay; assay type: functional, cell-based; summary of the method: as §3

## C=C1C(=O)[C@]23[C@H](OC(C)=O)[C@H]1CC[C@H]2[C@]12C=CCC(C)(C)[C@H]1[C@H](O)[C@]3(O)OC2
[1]
  IC50: 1.82 µM
[2]
  IC50: 1.67 µM
[3]
  IC50: 2.57 µM
[4]
  IC50: 1.67 µM

## C=C1C(=O)[C@]23[C@H](OC(=O)c4ccccc4C(F)(F)F)[C@H]1CC[C@H]2[C@]12C=CC(=O)C(C)(C)[C@H]1[C@H](O)[C@]3(O)OC2
[1]
  IC50: 3.61 µM
[2]
  IC50: 2.93 µM
[3]
  IC50: 3.84 µM
[4]
  IC50: 2.61 µM

## C=C1C(=O)[C@]23[C@H](OC(=O)CCCC)[C@H]1CC[C@H]2[C@]12C=CCC(C)(C)[C@H]1[C@H](O)[C@]3(O)OC2
[1]
  IC50: 6.19 µM
[2]
  IC50: 6 µM
[3]
  IC50: 2.49 µM
[4]
  IC50: 1.74 µM

## C=C1C(=O)[C@]23[C@H](OC(=O)C4CCCCC4)[C@H]1CC[C@H]2[C@]12C=CCC(C)(C)[C@H]1[C@H](O)[C@]3(O)OC2
[1]
  IC50: 3.6 µM
[2]
  IC50: 4.06 µM
[3]
  IC50: 5.83 µM
[4]
  IC50: 3.22 µM

## C=C1C(=O)[C@]23[C@H](OC(=O)/C=C/c4ccc(F)cc4)[C@H]1CC[C@H]2[C@]12C=CCC(C)(C)[C@H]1[C@H](O)[C@]3(O)OC2
[1]
  IC50: 5.11 µM
[2]
  IC50: 2.58 µM
[3]
  IC50: 2.51 µM
[4]
  IC50: 1.34 µM

## C=C1C(=O)[C@]23[C@H](OC(=O)/C=C/c4ccccc4OC)[C@H]1CC[C@H]2[C@]12C=CCC(C)(C)[C@H]1[C@H](O)[C@]3(O)OC2
[5]
  IC50: 6.06 µM
[1]
  IC50: 2.46 µM
[6]
  IC50: 8.31 µM
[7]
  IC50: 5.53 µM
[8]
  IC50: 5.31 µM
[9]
  IC50: 6.87 µM
[2]
  IC50: 2.22 µM
[3]
  IC50: 0.82 µM
[10]
  IC50: 4.61 µM
[11]
  Ratio IC50: <1
[4]
  IC50: 0.43 µM

## C=C1C(=O)[C@]23[C@H](OC(=O)CCCCCCC)[C@H]1CC[C@H]2[C@]12C=CCC(C)(C)[C@H]1[C@H](O)[C@]3(O)OC2
[1]
  IC50: 2.71 µM
[12]
  Activity: inactive
[13]
  Activity: inactive
[2]
  IC50: 4.34 µM
[3]
  IC50: 2.44 µM
[4]
  IC50: 3 µM

## C=C1C(=O)[C@]23[C@H](OC(=O)/C=C/c4cccc([N+](=O)[O-])c4)[C@H]1CC[C@H]2[C@]12C=CCC(C)(C)[C@H]1[C@H](O)[C@]3(O)OC2
[1]
  IC50: 2.47 µM
[2]
  IC50: 1.77 µM
[3]
  IC50: 1.37 µM
[4]
  IC50: 0.58 µM

## C=C1C(=O)[C@]23[C@H](O)[C@H]1CC[C@H]2[C@@]12CO[C@@]3(O)[C@@H](O)[C@@H]1C(C)(C)C[C@H](Cl)[C@H]2O
[5]
  IC50: 6.96 µM
[1]
  IC50: 3.18 µM
[6]
  IC50: 6.54 µM
[12]
  Activity: inactive
[7]
  IC50: 49 µM
[8]
  IC50: 8.8 µM
[13]
  Activity: inactive
[9]
  IC50: 5.98 µM
[2]
  IC50: 1.69 µM
[3]
  IC50: 3.43 µM
[10]
  IC50: 5.92 µM
[11]
  Ratio IC50: <1
[4]
  IC50: 2.3 µM

## C=C1C(=O)[C@]23[C@H](OC(=O)c4ccnc(Cl)c4)[C@H]1CC[C@H]2[C@]12C=CC(=O)C(C)(C)[C@H]1[C@H](O)[C@]3(O)OC2
[1]
  IC50: 3.76 µM
[2]
  IC50: 3.3 µM
[3]
  IC50: 5.15 µM
[4]
  IC50: 2.94 µM

## C=C1C(=O)[C@]23[C@H](OC(=O)c4ccccc4C(F)(F)F)[C@H]1CC[C@H]2[C@]12C=CCC(C)(C)[C@H]1[C@H](O)[C@]3(O)OC2
[1]
  IC50: 2.46 µM
[2]
  IC50: 3.18 µM
[3]
  IC50: 2.66 µM
[4]
  IC50: 2.96 µM

## C=C1C(=O)[C@]23[C@H](OC(=O)/C=C/c4cc(OC)c(OC)c(OC)c4)[C@H]1CC[C@H]2[C@]12C=CCC(C)(C)[C@H]1[C@H](O)[C@]3(O)OC2
[1]
  IC50: 3.91 µM
[2]
  IC50: 2.44 µM
[3]
  IC50: 2.36 µM
[4]
  IC50: 0.55 µM

## C=C1C(=O)[C@]23[C@H](O)[C@H]1CC[C@H]2[C@@]12CO[C@@]3(O)[C@@H](O)[C@@H]1C(C)(C)C[C@H]1O[C@H]12
[5]
  IC50: 13.7 µM
[1]
  IC50: 5.74 µM
[6]
  IC50: 21 µM
[12]
  Activity: inactive
[7]
  IC50: 11.2 µM
[8]
  IC50: 8.81 µM
[13]
  Activity: inactive
[9]
  IC50: 21.6 µM
[2]
  IC50: 5.77 µM
[3]
  IC50: 5.37 µM
[10]
  IC50: 7.74 µM
[11]
  Ratio IC50: <1
[4]
  IC50: 1.59 µM

## C=C1C(=O)[C@]23[C@H](OC(=O)c4cccc(Cl)c4)[C@H]1CC[C@H]2[C@]12C=CCC(C)(C)[C@H]1[C@H](O)[C@]3(O)OC2
[1]
  IC50: 3.65 µM
[2]
  IC50: 4.16 µM
[3]
  IC50: 2.8 µM
[4]
  IC50: 2.23 µM

## C=C1C(=O)[C@]23[C@H](OC(=O)/C=C/c4ccc(OC)cc4)[C@H]1CC[C@H]2[C@]12C=CCC(C)(C)[C@H]1[C@H](O)[C@]3(O)OC2
[1]
  IC50: 2.91 µM
[2]
  IC50: 2.42 µM
[3]
  IC50: 0.95 µM
[4]
  IC50: 0.88 µM

## C=C1C(=O)[C@]23[C@H](O)[C@H]1CC[C@H]2[C@]12C=C[C@H](O)C(C)(C)[C@H]1[C@H](O)[C@]3(O)OC2
[1]
  IC50: 61.1 µM
[2]
  IC50: 25.5 µM
[3]
  IC50: 303 µM
[4]
  IC50: 41.1 µM

## O=c1[nH]cc(F)c(=O)[nH]1 [FLUOROURACIL]
[1]
  IC50: 3.12 µM
[2]
  IC50: 2.25 µM
[3]
  IC50: 1.75 µM
[4]
  IC50: 3.54 µM

## C=C1C(=O)[C@]23[C@H](OC(=O)c4cc(C)ccc4C)[C@H]1CC[C@H]2[C@]12C=CCC(C)(C)[C@H]1[C@H](O)[C@]3(O)OC2
[1]
  IC50: 6.94 µM
[2]
  IC50: 7.11 µM
[3]
  IC50: 6.14 µM
[4]
  IC50: 4.19 µM

## C=C1C(=O)[C@]23[C@H](OC(=O)c4ccc(Br)cc4)[C@H]1CC[C@H]2[C@]12C=CCC(C)(C)[C@H]1[C@H](O)[C@]3(O)OC2
[5]
  IC50: 5.35 µM
[1]
  IC50: 2.01 µM
[6]
  IC50: 5.82 µM
[7]
  IC50: 4.73 µM
[8]
  IC50: 5.31 µM
[9]
  IC50: 6.05 µM
[2]
  IC50: 1.06 µM
[3]
  IC50: 0.14 µM
[10]
  IC50: 3.24 µM
[11]
  Ratio IC50: <1
[4]
  IC50: 0.33 µM

## C=C1C(=O)[C@]23[C@H](OC(=O)c4ccc([N+](=O)[O-])cc4)[C@H]1CC[C@H]2[C@]12C=CCC(C)(C)[C@H]1[C@H](O)[C@]3(O)OC2
[1]
  IC50: 6.39 µM
[2]
  IC50: 5.14 µM
[3]
  IC50: 4.47 µM
[4]
  IC50: 1.7 µM

## C=C1C(=O)[C@]23[C@H](OC(=O)c4cccc(C)c4C)[C@H]1CC[C@H]2[C@]12C=CCC(C)(C)[C@H]1[C@H](O)[C@]3(O)OC2
[1]
  IC50: 3.78 µM
[2]
  IC50: 2.33 µM
[3]
  IC50: 3.58 µM
[4]
  IC50: 1.68 µM

## C=C1C(=O)[C@]23[C@H](OC(=O)c4cc(F)c(F)c(F)c4F)[C@H]1CC[C@H]2[C@]12C=CCC(C)(C)[C@H]1[C@H](O)[C@]3(O)OC2
[1]
  IC50: 1 µM
[2]
  IC50: 1.58 µM
[3]
  IC50: 2.11 µM
[4]
  IC50: 1.83 µM

## C=C1C(=O)[C@]23[C@H](OC(=O)c4c(OC)cccc4OC)[C@H]1CC[C@H]2[C@]12C=CCC(C)(C)[C@H]1[C@H](O)[C@]3(O)OC2
[1]
  IC50: 21.2 µM
[2]
  IC50: 45.3 µM
[3]
  IC50: 12.5 µM
[4]
  IC50: 6.85 µM

## C=C1C(=O)[C@]23[C@H](OC(C)=O)[C@H]1CC[C@H]2[C@]12C=CC(=O)C(C)(C)[C@H]1[C@H](O)[C@]3(O)OC2
[1]
  IC50: 5.19 µM
[2]
  IC50: 3.61 µM
[3]
  IC50: 9.41 µM
[4]
  IC50: 4.64 µM
